Experimental findings from ChEMBL document CHEMBL3352359, “Cycloartane triterpenoids and their glycosides from the rhizomes of Cimicifuga foetida” (J Nat Prod, 2014) are described below.

In general, IC50 refers to the concentration that gives 50% inhibition. A higher IC50 goes with weaker potency in that assay.

What all share (assay type): functional, cell-based
Assay [1] in a line: Cytotoxicity against human H460 cells after 48 hrs by MTT assay. As to conditions: NCI-H460, 48 h. A digest of the protocol: (§1)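 Adherent cells grown in DMEM with 10% FBS at 37 °C under 5% CO2. Cells were seeded in 96-well plates and left 12 h to attach, then exposed in triplicate to a range of compound concentrations for 48 h, with cisplatin as positive control. MTT read-out was absorbance at 570 nm (reference 630 nm). IC50 was derived by the Reed–Muench method.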

A short description of assay [2]: Cytotoxicity against human SMMC-7721 cells after 48 hrs by MTT assay. As to conditions: SMMC-7721, 48 h. A digest of the protocol:
as §1

Assay [3] can be described thus: Cytotoxicity against human HL60 cells after 48 hrs by MTT assay. As to conditions: HL-60, 48 h. The method in brief:
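HL-60 suspension cells were grown in DMEM with 10% FBS at 37 °C under 5% CO2. They were seeded at 1 × 10^5 cells/mL in 96-well plates just before compound addition, then exposed in triplicate to graded concentrations for 48 h, with cisplatin as positive control. MTT absorbance was read at 570 nm against 630 nm reference. IC50 was calculated by the Reed–Muench method.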

The subject of another assay is HeLa. Description: Cytotoxicity against human HeLa cells after 48 hrs by MTT assay. A digest of the protocol: as §1
For orientation: Tetrazolium dyes change colour on reduction, which living cells bring about.

Another assay has as its system MCF7. Put plainly: Cytotoxicity against human MCF7 cells after 48 hrs by MTT assay. As to conditions: MCF7, 48 h. A digest of the protocol: as §1

On to `C[C@H](CC(=O)[C@H](O)C(C)(C)O)[C@H]1C(=O)C[C@@]2(C)C3=CC[C@@H]4C(=CC[C@H](O)C4(C)C)CC3=CC[C@]12C`, for which the IC50 (in assay [1]; in assay [2]; in assay [3]; in the assay on HeLa; in the assay with MCF7) was > 10 µM throughout.

Regarding `C[C@H](CC(=O)[C@@H](O)C(C)(C)O)[C@H]1C(=O)C[C@@]2(C)C3=CC[C@@H]4C(=CC[C@H](O)C4(C)C)CC3=CC[C@]12C`, the IC50 (in assay [1]; in assay [2]; in assay [3]; in the assay on HeLa; in the assay with MCF7) was > 10 µM throughout.

As to `C[C@H](CC(=O)[C@H](O)C(C)(C)O)[C@H]1C(=O)C[C@@]2(C)C3=CC[C@H]4C(C)(C)[C@@H](O[C@@H]5OC[C@@H](O)[C@H](O)[C@H]5O)CC[C@]4(O)CC3=CC[C@]12C`, the 50% inhibitory concentration (IC50) (in assay [1]; in assay [2]; in assay [3]; in the assay on HeLa; in the assay on MCF7) was > 10 µM each time.

For the molecule `C[C@H](CC(=O)[C@H](O)C(C)(C)O)[C@H]1C(=O)C[C@@]2(C)C3=CC[C@H]4C(C)(C)[C@@H](O[C@@H]5OC[C@@H](O)[C@H](O)[C@H]5O)CC[C@@]4(O)CC3=CC[C@]12C`, the 50% inhibitory concentration (IC50) (in assay [1]; in assay [2]; in assay [3]; with HeLa; in the assay on MCF7) was > 10 µM in each case.

In the case of `C[C@H](CC(=O)[C@@H]1OC1(C)C)[C@H]1C(=O)C[C@@]2(C)C3=CC[C@H]4C(C)(C)[C@@H](O[C@@H]5OC[C@@H](O)[C@H](O)[C@H]5O)CC[C@]4(O)CC3=CC[C@]12C`, the half-inhibitory concentration (IC50) (in assay [1]; in assay [2]; in assay [3]; in the assay with HeLa; in the assay with MCF7) was > 10 µM throughout.

Regarding `C[C@H](CC(=O)[C@@H]1OC1(C)C)[C@H]1C(=O)C[C@@]2(C)C3=CC[C@H]4C(C)(C)[C@@H](O[C@@H]5OC[C@@H](O)[C@H](O)[C@H]5O)CC[C@@]4(O)CC3=CC[C@]12C`, the IC50 (in assay [1]; in assay [2]; in assay [3]; with HeLa; in the assay with MCF7) was > 10 µM throughout.

In the case of `CC(=O)O[C@@H]1C[C@@]23C[C@@]24CC[C@H](O[C@@H]2OC[C@@H](O)[C@H](O)[C@H]2O)C(C)(C)[C@@H]4CC[C@H]3[C@]2(C)C[C@@H]3O[C@](O)(C(=O)C(C)C)C[C@@H](C)[C@@H]3[C@@]12C`, the 50% inhibitory concentration (IC50) (in assay [1]; in assay [2]; in assay [3]; in the assay on HeLa; in the assay with MCF7) was > 10 µM in each case.

With `CC(=O)O[C@@H]1C[C@@]23C[C@@]24CC[C@H](O[C@@H]2OC[C@@H](O)[C@H](O)[C@H]2O)C(C)(C)[C@@H]4CC[C@H]3[C@]2(C)C[C@@H]3OC(C(O)C(C)(C)O)=C[C@@H](C)[C@@H]3[C@@]12C` (stereo not given in full), the IC50 (in assay [1]; in assay [2]; in assay [3]; in the assay with HeLa; in the assay on MCF7) was > 10 µM each time.

Consider `CC(=O)O[C@@H]1C[C@@]23C[C@@]24CC[C@H](O[C@@H]2OC[C@@H](O)[C@H](O)[C@H]2O)C(C)(C)[C@@H]4CC[C@H]3[C@]2(C)C[C@@H]3O[C@]4(O)[C@H](OC(C)(C)[C@@H]4O)[C@@H](C)[C@@H]3[C@@]12C`, for which the concentration for half-maximal inhibition (IC50) (in assay [1]; in assay [2]; in assay [3]; in the assay on HeLa; in the assay with MCF7) was > 10 µM throughout.

On to `C[C@@H]1C[C@H]2O[C@@]3(O[C@@H]2C(C)(C)O)[C@H](O)[C@@]2(C)[C@@H]4CC[C@H]5C(C)(C)[C@@H](O[C@@H]6OC[C@@H](O)[C@H](O)[C@H]6O)CC[C@@]56C[C@@]46C[C@@H](O)[C@]2(C)[C@@H]13`, for which the IC50 (in assay [1]; in assay [2]; in assay [3]; in the assay on HeLa; in the assay with MCF7) was > 10 µM each time.

In the case of `CC(=O)O[C@@H]1[C@@H](O)[C@H](O[C@H]2CC[C@]34C[C@]35CC[C@]3(C)[C@H]6[C@H](C)C[C@H]7O[C@@]6(O[C@@H]7C(C)(C)OC(C)=O)[C@H](O)[C@@]3(C)[C@@H]5CC[C@H]4C2(C)C)OC[C@H]1O`, the IC50 in assay [1] was > 10 µM; in assay [2] it was 5.5 µM; in assay [3], > 10 µM; in the assay on HeLa it was > 10 µM; with MCF7, > 10 µM.

On to `CC(=O)O[C@@H]1CO[C@@H](O[C@H]2CC[C@]34C[C@]35CC[C@]3(C)[C@H]6[C@H](C)C[C@H]7O[C@@]6(O[C@@H]7C(C)(C)OC(C)=O)[C@H](O)[C@@]3(C)[C@@H]5CC[C@H]4C2(C)C)[C@H](O)[C@H]1O`, for which the IC50 in assay [1] was > 10 µM; in assay [2] it was 6.3 µM; in assay [3] it was > 10 µM; in the assay on HeLa, > 10 µM; with MCF7 it was > 10 µM.

With `C=C(C)[C@@H](O)C(=O)C[C@@H](C)[C@H]1C(=O)C[C@@]2(C)C3=CC[C@H]4C(C)(C)[C@@H](O[C@@H]5OC[C@@H](O)[C@H](O)[C@H]5O)CC[C@@]45C[C@]35[C@@H](O)C[C@]12C`, the half-maximal inhibitory concentration (IC50) (in assay [1]; in assay [2]; in assay [3]; in the assay with HeLa; in the assay with MCF7) was > 10 µM each time.

On to `CC(=O)O[C@@H]1C[C@@]23C[C@@]24CC[C@H](O[C@@H]2OC[C@@H](O)[C@H](O)[C@H]2O)C(C)(C)[C@@H]4CC[C@H]3[C@]2(C)[C@@H](O)[C@]34O[C@H](C[C@@H](C)[C@@H]3[C@@]12C)[C@@H](C(C)(C)O)O4`, for which the half-maximal inhibitory concentration (IC50) (in assay [1]; in assay [2]; in assay [3]; in the assay on HeLa; in the assay with MCF7) was > 10 µM in each case.

As to `CC(=O)O[C@@H]1C[C@@]23C[C@@]24CC[C@H](O[C@@H]2OC[C@@H](O)[C@H](O)[C@H]2O)C(C)(C)[C@@H]4CC[C@H]3[C@]2(C)C[C@@H]3O[C@@]4(C[C@@H](C)[C@@H]3[C@@]12C)OC[C@]1(C)O[C@H]41`, the IC50 (in assay [1]; in assay [2]; in assay [3]; in the assay with HeLa; with MCF7) was > 10 µM in each case.

As for `CC(=O)O[C@@H]1C[C@@]23C[C@@]24CC[C@H](O[C@@H]2OC[C@@H](O)[C@H](O)[C@H]2O)C(C)(C)[C@@H]4CC[C@H]3[C@]2(C)C[C@@H]3O[C@]4(C[C@@H](C)[C@@H]3[C@@]12C)O[C@H](O)[C@@]1(C)O[C@@H]41` [ACTEIN], the IC50 (in assay [1]; in assay [2]; in assay [3]; in the assay on HeLa; with MCF7) was > 10 µM throughout.
